From ChEMBL document CHEMBL3124806, “Imidazopyridine-fused [1,3]-diazepinones: synthesis and antiproliferative activity” (Eur J Med Chem, 2014)

Columns and labels:
Format in all cases: functional
[1] = Cytotoxicity against human NCI-ADR-RES cells assessed as cell growth at 10 uM after 48 hrs by SRB assay relative to untreated control; conditions: read-out: Activity
In short: (§1)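 NCI-60 one-dose screen: each agent added at 10 µM, cultures incubated 48 h. Endpoint by sulforhodamine B protein-binding dye read spectrophotometrically; growth expressed as percent of untreated control cells.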

SF-268 = assay: Cytotoxicity against human SF268 cells assessed as cell growth at 10 uM after 48 hrs by SRB assay relative to untreated control; conditions: SF-268, 48 h, read-out: Activity; in short: as §1
OVCAR-3 = assay: Cytotoxicity against human OVCAR3 cells assessed as cell growth at 10 uM after 48 hrs by SRB assay relative to untreated control; conditions: OVCAR-3, 48 h, read-out: Activity; in short: as §1
SF-295 = assay: Cytotoxicity against human SF295 cells assessed as cell growth at 10 uM after 48 hrs by SRB assay relative to untreated control; conditions: SF-295, 48 h, read-out: Activity; in short: as §1
LOX IMVI = assay: Cytotoxicity against human LOXIMVI cells assessed as cell growth at 10 uM after 48 hrs by SRB assay relative to untreated control; conditions: read-out: Activity
In short: (§2)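 NCI-60 panel screen at a single concentration of 10 μM with 48 h incubation. Cell density measured by sulforhodamine B protein-binding dye and read spectrophotometrically. Growth expressed as percent of untreated control cells.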

SK-OV-3 = assay: Cytotoxicity against human SKOV3 cells assessed as cell growth at 10 uM after 48 hrs by SRB assay relative to untreated control; conditions: SK-OV-3, 48 h, read-out: Activity
In short: (§3)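 NCI-60 single-dose screen. Compounds were added to the cultures at 10 μM and incubated for 48 h. The end point was sulforhodamine B protein staining read spectrophotometrically. Growth is reported as percent of untreated control cells.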

Malme-3M = assay: Cytotoxicity against human MALME-3M cells assessed as cell growth at 10 uM after 48 hrs by SRB assay relative to untreated control; conditions: read-out: Activity; in short: as §2
HOP-62 = assay: Cytotoxicity against human HOP62 cells assessed as cell growth at 10 uM after 48 hrs by SRB assay relative to untreated control; conditions: HOP-62, 48 h, read-out: Activity; in short: as §2
786-0 = assay: Cytotoxicity against human […] cells assessed as cell growth at 10 uM after 48 hrs by SRB assay relative to untreated control; conditions: 786-0, 48 h, read-out: Activity; in short: as §2
KM12 = assay: Cytotoxicity against human KM12 cells assessed as cell growth at 10 uM after 48 hrs by SRB assay relative to untreated control; conditions: KM12, 48 h, read-out: Activity; in short: as §2
RXF 393 = assay: Cytotoxicity against human RXF393 cells assessed as cell growth at 10 uM after 48 hrs by SRB assay relative to untreated control; conditions: RXF 393, 48 h, read-out: Activity; in short: as §1
UACC-62 = assay: Cytotoxicity against human UACC62 cells assessed as cell growth at 10 uM after 48 hrs by SRB assay relative to untreated control; conditions: UACC-62, 48 h, read-out: Activity; in short: as §3
PC-3 = assay: Cytotoxicity against human PC3 cells assessed as cell growth at 10 uM after 48 hrs by SRB assay relative to untreated control; conditions: PC-3, 48 h, read-out: Activity; in short: as §1
HCT-116 = assay: Cytotoxicity against human HCT116 cells assessed as cell growth at 10 uM after 48 hrs by SRB assay relative to untreated control; conditions: HCT-116, 48 h, read-out: Activity; in short: as §2
T47D = assay: Cytotoxicity against human T47D cells assessed as cell growth at 10 uM after 48 hrs by SRB assay relative to untreated control; conditions: read-out: Activity; in short: as §3
COLO 205 = assay: Cytotoxicity against human COLO205 cells assessed as cell growth at 10 uM after 48 hrs by SRB assay relative to untreated control; conditions: COLO 205, 48 h, read-out: Activity; in short: as §2
HCT-15 = assay: Cytotoxicity against human HCT15 cells assessed as cell growth at 10 uM after 48 hrs by SRB assay relative to untreated control; conditions: HCT-15, 48 h, read-out: Activity; in short: as §2
NCI-H322M = assay: Cytotoxicity against human NCI-H322M cells assessed as cell growth at 10 uM after 48 hrs by SRB assay relative to untreated control; conditions: read-out: Activity; in short: as §1
NCI-H23 = assay: Cytotoxicity against human NCI-H23 cells assessed as cell growth at 10 uM after 48 hrs by SRB assay relative to untreated control; conditions: NCI-H23, 48 h, read-out: Activity; in short: as §1
MOLT-4 = assay: Cytotoxicity against human MOLT4 cells assessed as cell growth at 10 uM after 48 hrs by SRB assay relative to untreated control; conditions: MOLT-4, 48 h, read-out: Activity; in short: as §1
[2] = Cytotoxicity against human Hs578T cells assessed as cell growth at 10 uM after 48 hrs by SRB assay relative to untreated control; conditions: Hs-578T, read-out: Activity; in short: as §2
SNB-75 = assay: Cytotoxicity against human SNB75 cells assessed as cell growth at 10 uM after 48 hrs by SRB assay relative to untreated control; conditions: SNB-75, 48 h, read-out: Activity; in short: as §3
[3] = Cytotoxicity against human OVCAR4 cells assessed as cell growth at 10 uM after 48 hrs by SRB assay relative to untreated control; conditions: OVCAR-4, 48 h, read-out: Activity; in short: as §1
DU-145 = assay: Cytotoxicity against human DU145 cells assessed as cell growth at 10 uM after 48 hrs by SRB assay relative to untreated control; conditions: DU-145, 48 h, read-out: Activity; in short: as §2
SR = assay: Cytotoxicity against human SR cells assessed as cell growth at 10 uM after 48 hrs by SRB assay relative to untreated control; conditions: read-out: Activity; in short: as §3
SW-620 = assay: Cytotoxicity against human SW620 cells assessed as cell growth at 10 uM after 48 hrs by SRB assay relative to untreated control; conditions: SW-620, 48 h, read-out: Activity; in short: as §3
K562 = assay: Cytotoxicity against human K562 cells assessed as cell growth at 10 uM after 48 hrs by SRB assay relative to untreated control; conditions: K562, 48 h, read-out: Activity; in short: as §2
HOP-92 = assay: Cytotoxicity against human HOP92 cells assessed as cell growth at 10 uM after 48 hrs by SRB assay relative to untreated control; conditions: HOP-92, 48 h, read-out: Activity; in short: as §2
U-251 = assay: Cytotoxicity against human U251 cells assessed as cell growth at 10 uM after 48 hrs by SRB assay relative to untreated control; conditions: U-251, 48 h, read-out: Activity; in short: as §3
[4] = Cytotoxicity against human UACC257 cells assessed as cell growth at 10 uM after 48 hrs by SRB assay relative to untreated control; conditions: UACC-257, 48 h, read-out: Activity; in short: as §3
BT-549 = assay: Cytotoxicity against human BT549 cells assessed as cell growth at 10 uM after 48 hrs by SRB assay relative to untreated control; conditions: BT-549, 48 h, read-out: Activity; in short: as §2
A498 = assay: Cytotoxicity against human A498 cells assessed as cell growth at 10 uM after 48 hrs by SRB assay relative to untreated control; conditions: A498, 48 h, read-out: Activity; in short: as §2

COc1ccc(C2=Nc3nc4ccccn4c3C(=O)[C@H](C)N2)cc1
growth at 10 µM [1]: 96.5% | growth at 10 µM (SF-268): 104% | growth at 10 µM (OVCAR-3): 98.3% | growth at 10 µM (SF-295): 98.2% | growth at 10 µM (LOX IMVI): 87.6% | growth at 10 µM (SK-OV-3): 94.7% | growth at 10 µM (Malme-3M): 94.3% | growth at 10 µM (HOP-62): 80.4% | growth at 10 µM (786-0): 98.5% | growth at 10 µM (KM12): 102% | growth at 10 µM (RXF 393): 121% | growth at 10 µM (UACC-62): 94.3% | growth at 10 µM (PC-3): 87.3% | growth at 10 µM (HCT-116): 95.9% | growth at 10 µM (T47D): 97% | growth at 10 µM (COLO 205): 97.5% | growth at 10 µM (HCT-15): 85.2% | growth at 10 µM (NCI-H322M): 80.3% | growth at 10 µM (NCI-H23): 93.5% | growth at 10 µM (MOLT-4): 84.4% | growth at 10 µM [2]: 98.3% | growth at 10 µM (SNB-75): 81.9% | growth at 10 µM [3]: 98.4% | growth at 10 µM (DU-145): 113% | growth at 10 µM (SR): 80.4% | growth at 10 µM (SW-620): 106% | growth at 10 µM (K562): 86.8% | growth at 10 µM (HOP-92): 72.5% | growth at 10 µM (U-251): 98.5% | growth at 10 µM [4]: 96.1% | growth at 10 µM (BT-549): 85.7% | growth at 10 µM (A498): 105%
